Measured values published in ChEMBL document CHEMBL3407461 (J Med Chem, 2014).
Converted amounts (≈) assume the structure as drawn. The source made the active and inactive calls.

Assays:
[1] = target: Voltage-gated inwardly rectifying potassium channel KCNH2 (Homo sapiens, UniProt Q12809); assay: Inhibition of human ERG by PDSP screening
[2] = system: Mus musculus; assay: Antinociceptive activity in chronic constriction injury neutropathic pain CD-1 mouse model assessed as maximum protection on ipsilateral hind paw at 3 umol/kg, po after 30 mins to 5 hrs post dose relative to control; assay type: functional; details: CD-1, po
[3] = system: Mus musculus; assay: Antinociceptive activity in chronic constriction injury neutropathic pain CD-1 mouse model at 3 umol/kg, po after 3 hrs post dose relative to control; assay type: functional
[4] = system: CHO; assay: Selectivity ratio of IC50 for human ERG to IC50 for human recombinant A3 adenosine receptor expressed in CHO cells; assay type: cell-based
[5] = system: Mus musculus; assay: Antinociceptive activity in chronic constriction injury neutropathic pain CD-1 mouse model assessed as time for peak protection at 3 umol/kg, po; assay type: functional
Method in brief: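 Male CD-1 mice (25−30 g), chronic constriction injury of left sciatic nerve (Bennett model) under isoflurane. Dosed by gavage (3 μmol/kg, 0.2 mL) at peak mechano-allodynia on day 7; vehicle 10% DMSO in 0.5% methylcellulose. Paw withdrawal threshold (g) measured on the ipsilateral hind paw from 30 min to 5 h post dose. Expressed as % reversal, mean ± SEM over n animals.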

[6] = system: CHO; assay: Selectivity ratio of Ki for mouse A3 adenosine receptor expressed in HEK293 cells to Ki for human recombinant A3 adenosine receptor expressed in CHO cells; assay type: cell-based
[7] = target: Adenosine receptor A3 (Mus musculus, UniProt Q61618); assay: Displacement of [125I]I-AB-MECA from mouse A3 adenosine receptor expressed in HEK293 cells after 60 mins by liquid scintillation counting; assay type: cell-based
[8] = target: T1, Adenosine receptor A1 (Homo sapiens) (UniProt P30542); assay: Displacement of [3H]R-PIA from human recombinant A1 adenosine receptor expressed in CHO cells at 10 uM after 60 mins by liquid scintillation counting; assay type: cell-based
T1 sequence (whole entry): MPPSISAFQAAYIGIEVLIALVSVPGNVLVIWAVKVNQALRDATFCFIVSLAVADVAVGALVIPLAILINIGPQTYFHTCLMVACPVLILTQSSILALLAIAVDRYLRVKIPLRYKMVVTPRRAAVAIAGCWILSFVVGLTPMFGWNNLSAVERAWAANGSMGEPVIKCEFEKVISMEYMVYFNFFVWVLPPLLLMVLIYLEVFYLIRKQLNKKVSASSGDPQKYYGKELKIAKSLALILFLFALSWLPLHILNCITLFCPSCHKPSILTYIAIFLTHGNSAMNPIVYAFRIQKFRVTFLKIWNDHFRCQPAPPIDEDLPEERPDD

[9] = target: hERG (KCNH2) (Homo sapiens, UniProt Q12809); assay: Inhibition of human ERG at 10 uM by PDSP screening
[10] = target: Adenosine receptor A2a (Homo sapiens) (UniProt P29274); assay: Displacement of [3H]CGS21680 from human recombinant A2A adenosine receptor expressed in HEK293 cells at 10 uM after 60 mins by liquid scintillation counting; assay type: cell-based
[11] = target: T2, Adenosine receptor A1 (Mus musculus) (UniProt Q60612); assay: Displacement of [125I]I-AB-MECA from mouse A1 adenosine receptor expressed in HEK293 cells at 10 uM after 60 mins by liquid scintillation counting
T2 sequence (whole entry): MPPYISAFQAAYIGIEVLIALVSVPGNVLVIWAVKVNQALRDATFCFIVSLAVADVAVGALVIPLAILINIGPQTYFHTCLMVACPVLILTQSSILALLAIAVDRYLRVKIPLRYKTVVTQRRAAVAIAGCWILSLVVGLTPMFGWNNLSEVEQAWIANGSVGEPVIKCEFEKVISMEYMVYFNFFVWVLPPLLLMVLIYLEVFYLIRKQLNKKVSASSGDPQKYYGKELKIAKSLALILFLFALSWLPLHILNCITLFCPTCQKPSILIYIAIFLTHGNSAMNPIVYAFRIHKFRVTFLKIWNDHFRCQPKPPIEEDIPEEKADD

[12] = Permeability across apical to basolateral side of human Caco2 cells expressing P-gp; assay type: ADME, cell-based; details: caco-2
[13] = target: Adenosine receptor A2a (Mus musculus) (UniProt Q60613); assay: Displacement of [3H]CGS21680 from mouse A2A adenosine receptor expressed in HEK293 cells at 10 uM after 60 mins by liquid scintillation counting; assay type: cell-based
[14] = target: T3, Cytochrome P450 1A2 (Homo sapiens, UniProt P05177); assay: Inhibition of CYP1A2 in human microsomes preincubated for 5 mins before substrate addition measured after 10 mins by LC/MS/MS analysis; assay type: ADME
T3 sequence (P05177 whole entry): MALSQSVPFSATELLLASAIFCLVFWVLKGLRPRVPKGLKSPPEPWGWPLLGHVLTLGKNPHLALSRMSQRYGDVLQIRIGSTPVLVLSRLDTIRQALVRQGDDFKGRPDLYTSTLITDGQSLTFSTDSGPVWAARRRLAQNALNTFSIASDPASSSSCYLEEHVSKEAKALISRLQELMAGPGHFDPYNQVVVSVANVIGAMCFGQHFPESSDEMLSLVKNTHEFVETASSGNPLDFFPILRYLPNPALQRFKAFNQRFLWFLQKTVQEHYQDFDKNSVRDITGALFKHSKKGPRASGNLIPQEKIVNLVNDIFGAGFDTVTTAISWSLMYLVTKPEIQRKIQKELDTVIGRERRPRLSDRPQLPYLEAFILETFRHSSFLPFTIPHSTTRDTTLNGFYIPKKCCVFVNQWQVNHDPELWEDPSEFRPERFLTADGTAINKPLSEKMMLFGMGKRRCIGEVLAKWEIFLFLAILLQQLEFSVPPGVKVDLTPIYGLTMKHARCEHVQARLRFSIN

[15] = system: Liver microsome; assay: Intrinsic clearance in human liver microsomes assessed per mg protein at 100 uM by LC-MS/MS analysis; assay type: ADME
[16] = Aqueous solubility of the compound at pH 7.4 by pION Method; assay type: physicochemical; details: buffer
[17] = target: CYP3A4 (Homo sapiens, UniProt P08684); assay: Inhibition of CYP3A4 in human microsomes preincubated at 10 uM for 5 mins before substrate addition measured after 10 mins by LC/MS/MS analysis; assay type: ADME
[18] = Half life of the compound in simulated gastric fluid at pH 1.6; assay type: ADME; details: simulated gi fluid
[19] = target: Cytochrome P450 2C9 (Homo sapiens, UniProt P11712); assay: Inhibition of CYP2C9 in human microsomes preincubated for 5 mins before substrate addition measured after 10 mins by LC/MS/MS analysis; assay type: ADME
[20] = target: Cytochrome P450 2C19 (Homo sapiens, UniProt P33261); assay: Inhibition of CYP2C19 in human microsomes preincubated for 5 mins before substrate addition measured after 10 mins by LC/MS/MS analysis; assay type: ADME
[21] = target: Cytochrome P450 3A4 (Homo sapiens, UniProt P08684); assay: Inhibition of CYP3A4 in human microsomes preincubated for 5 mins before substrate addition measured after 10 mins by LC/MS/MS analysis; assay type: ADME
[22] = Half life of the compound in simulated intestinal fluid at pH 6.5; assay type: ADME; details: simulated gi fluid
[23] = system: Liver; assay: Half life in mouse liver microsomes at 100 uM by LC-MS/MS analysis; assay type: ADME
[24] = system: Plasma; assay: Fraction unbound in mouse plasma at 10 uM after 5 hrs by LC-MS/MS analysis; assay type: ADME, cell-free
[25] = target: CYP2C19 (Homo sapiens, UniProt P33261); assay: Inhibition of CYP2C19 in human microsomes preincubated at 10 uM for 5 mins before substrate addition measured after 10 mins by LC/MS/MS analysis; assay type: ADME
[26] = target: CYP2C9 (Homo sapiens, UniProt P11712); assay: Inhibition of CYP2C9 in human microsomes preincubated at 10 uM for 5 mins before substrate addition measured after 10 mins by LC/MS/MS analysis; assay type: ADME
[27] = target: CYP1A2 (Homo sapiens, UniProt P05177); assay: Inhibition of CYP1A2 in human microsomes preincubated at 10 uM for 5 mins before substrate addition measured after 10 mins by LC/MS/MS analysis; assay type: ADME
[28] = target: Cytochrome P450 2D6 (Homo sapiens, UniProt P10635); assay: Inhibition of CYP2D6 in human microsomes preincubated for 5 mins before substrate addition measured after 10 mins by LC/MS/MS analysis; assay type: ADME
[29] = system: Liver microsome; assay: Half life in rat liver microsomes at 100 uM by LC-MS/MS analysis; assay type: ADME
[30] = system: Liver microsome; assay: Half life in human liver microsomes at 100 uM by LC-MS/MS analysis; assay type: ADME
[31] = system: Plasma; assay: Fraction unbound in human plasma at 10 uM after 5 hrs by LC-MS/MS analysis; assay type: ADME, cell-free
[32] = target: CYP2D6 (Homo sapiens, UniProt P10635); assay: Inhibition of CYP2D6 in human microsomes preincubated at 10 uM for 5 mins before substrate addition measured after 10 mins by LC/MS/MS analysis; assay type: ADME
[33] = system: Plasma; assay: Fraction unbound in rat plasma at 10 uM after 5 hrs by LC-MS/MS analysis; assay type: ADME, cell-free
[34] = target: T4, Adenosine receptor A3 (Mus musculus) (UniProt Q61618); assay: Agonist activity at mouse A3 adenosine receptor expressed in HEK293 cells assessed as inhibition of forskolin-stimulated cAMP production after 15 mins relative to control; assay type: functional, cell-based
T4 sequence (whole entry): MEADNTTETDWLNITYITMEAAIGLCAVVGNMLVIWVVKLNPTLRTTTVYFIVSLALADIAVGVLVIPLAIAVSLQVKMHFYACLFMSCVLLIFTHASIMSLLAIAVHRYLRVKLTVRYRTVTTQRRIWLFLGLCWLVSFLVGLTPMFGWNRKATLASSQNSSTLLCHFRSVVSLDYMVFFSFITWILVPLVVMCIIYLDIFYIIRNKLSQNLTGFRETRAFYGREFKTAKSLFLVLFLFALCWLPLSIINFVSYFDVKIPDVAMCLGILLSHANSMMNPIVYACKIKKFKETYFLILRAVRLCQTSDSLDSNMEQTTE
Method in brief: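 2 × 10^5 cells/tube, coincubated with forskolin 10 μM plus ligand for 15 min at 37 °C with shaking. Stopped with HCl. cAMP in supernatant measured by competitive binding.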

[35] = species on record: Homo sapiens; assay: Binding affinity to sigma2 receptor (unknown origin) by PDSP screening
[36] = target: Sigma non-opioid intracellular receptor 1 (Homo sapiens) (UniProt Q99720); assay: Binding affinity to sigma1 receptor (unknown origin) by PDSP screening
[37] = target: Translocator protein (Homo sapiens) (UniProt P30536); assay: Binding affinity to TSPO (unknown origin) by PDSP screening
Chain of Translocator protein (Homo sapiens) (P30536 whole entry): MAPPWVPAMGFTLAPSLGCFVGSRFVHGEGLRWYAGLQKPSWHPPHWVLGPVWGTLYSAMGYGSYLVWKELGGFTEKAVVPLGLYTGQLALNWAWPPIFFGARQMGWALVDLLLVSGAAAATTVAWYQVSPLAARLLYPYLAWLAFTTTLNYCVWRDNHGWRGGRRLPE

Chain of Cytochrome P450 2C9 (P11712 whole entry): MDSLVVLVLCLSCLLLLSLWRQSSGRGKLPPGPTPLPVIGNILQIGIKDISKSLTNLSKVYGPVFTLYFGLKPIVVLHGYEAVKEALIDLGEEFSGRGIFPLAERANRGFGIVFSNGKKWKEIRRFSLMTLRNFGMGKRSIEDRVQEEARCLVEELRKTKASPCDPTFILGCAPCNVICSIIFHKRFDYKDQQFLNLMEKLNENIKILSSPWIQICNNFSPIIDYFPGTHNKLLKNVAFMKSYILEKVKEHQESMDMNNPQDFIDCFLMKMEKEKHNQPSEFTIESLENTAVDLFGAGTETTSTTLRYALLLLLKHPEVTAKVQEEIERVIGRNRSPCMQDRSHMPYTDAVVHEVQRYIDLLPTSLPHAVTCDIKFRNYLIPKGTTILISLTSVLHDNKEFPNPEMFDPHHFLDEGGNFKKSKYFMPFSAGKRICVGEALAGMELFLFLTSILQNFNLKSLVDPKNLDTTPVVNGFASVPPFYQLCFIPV
Chain of Adenosine receptor A2a (Homo sapiens) (P29274 whole entry): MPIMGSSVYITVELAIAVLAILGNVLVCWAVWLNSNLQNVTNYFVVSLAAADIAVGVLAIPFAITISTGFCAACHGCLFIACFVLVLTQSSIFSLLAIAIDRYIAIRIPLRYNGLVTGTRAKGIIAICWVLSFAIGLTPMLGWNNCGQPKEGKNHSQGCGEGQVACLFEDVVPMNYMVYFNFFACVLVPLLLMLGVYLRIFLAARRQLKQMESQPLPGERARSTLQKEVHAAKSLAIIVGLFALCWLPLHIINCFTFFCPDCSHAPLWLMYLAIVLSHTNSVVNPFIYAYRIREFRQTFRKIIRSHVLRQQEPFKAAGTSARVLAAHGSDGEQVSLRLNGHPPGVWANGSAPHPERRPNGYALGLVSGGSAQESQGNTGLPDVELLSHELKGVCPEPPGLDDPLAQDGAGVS
Chain of Adenosine receptor A2a (Mus musculus) (Q60613 whole entry): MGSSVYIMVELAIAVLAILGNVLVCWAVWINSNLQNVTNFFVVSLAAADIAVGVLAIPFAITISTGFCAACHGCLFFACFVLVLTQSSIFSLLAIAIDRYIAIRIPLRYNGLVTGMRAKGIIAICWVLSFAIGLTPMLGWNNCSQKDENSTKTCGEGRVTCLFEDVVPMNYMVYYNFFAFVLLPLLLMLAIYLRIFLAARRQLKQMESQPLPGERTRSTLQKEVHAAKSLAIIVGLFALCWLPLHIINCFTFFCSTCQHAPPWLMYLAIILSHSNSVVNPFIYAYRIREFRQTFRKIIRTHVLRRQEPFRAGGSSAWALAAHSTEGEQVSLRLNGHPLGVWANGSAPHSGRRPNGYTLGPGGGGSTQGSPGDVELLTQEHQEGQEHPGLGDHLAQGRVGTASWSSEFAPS
Chain of Cytochrome P450 3A4 (P08684 whole entry): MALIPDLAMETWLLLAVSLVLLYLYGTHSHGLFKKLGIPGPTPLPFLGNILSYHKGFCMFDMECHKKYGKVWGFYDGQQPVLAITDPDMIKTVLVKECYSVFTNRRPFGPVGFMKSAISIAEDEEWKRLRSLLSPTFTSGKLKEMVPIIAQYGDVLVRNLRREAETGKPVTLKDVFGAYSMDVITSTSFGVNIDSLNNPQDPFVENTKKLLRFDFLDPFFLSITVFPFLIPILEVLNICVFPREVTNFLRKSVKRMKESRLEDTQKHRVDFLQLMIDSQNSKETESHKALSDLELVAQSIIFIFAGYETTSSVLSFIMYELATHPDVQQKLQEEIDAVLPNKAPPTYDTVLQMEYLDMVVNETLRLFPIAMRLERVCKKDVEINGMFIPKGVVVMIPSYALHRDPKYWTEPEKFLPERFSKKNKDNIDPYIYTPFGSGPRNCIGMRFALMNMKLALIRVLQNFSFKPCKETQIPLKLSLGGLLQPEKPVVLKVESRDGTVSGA
Chain of Cytochrome P450 2C19 (P33261 whole entry): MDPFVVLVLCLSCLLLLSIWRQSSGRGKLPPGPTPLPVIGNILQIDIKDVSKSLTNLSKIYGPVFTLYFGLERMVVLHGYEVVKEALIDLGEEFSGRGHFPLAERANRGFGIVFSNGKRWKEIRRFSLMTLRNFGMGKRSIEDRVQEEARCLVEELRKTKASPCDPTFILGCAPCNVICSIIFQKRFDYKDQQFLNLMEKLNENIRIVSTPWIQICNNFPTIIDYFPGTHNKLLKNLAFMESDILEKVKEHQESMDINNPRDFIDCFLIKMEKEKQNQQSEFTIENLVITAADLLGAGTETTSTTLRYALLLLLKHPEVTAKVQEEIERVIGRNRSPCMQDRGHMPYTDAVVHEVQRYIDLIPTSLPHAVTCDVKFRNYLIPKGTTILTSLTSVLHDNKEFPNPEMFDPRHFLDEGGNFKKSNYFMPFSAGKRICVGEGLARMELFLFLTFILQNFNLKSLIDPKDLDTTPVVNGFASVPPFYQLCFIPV
Chain of Cytochrome P450 2D6 (P10635 whole entry): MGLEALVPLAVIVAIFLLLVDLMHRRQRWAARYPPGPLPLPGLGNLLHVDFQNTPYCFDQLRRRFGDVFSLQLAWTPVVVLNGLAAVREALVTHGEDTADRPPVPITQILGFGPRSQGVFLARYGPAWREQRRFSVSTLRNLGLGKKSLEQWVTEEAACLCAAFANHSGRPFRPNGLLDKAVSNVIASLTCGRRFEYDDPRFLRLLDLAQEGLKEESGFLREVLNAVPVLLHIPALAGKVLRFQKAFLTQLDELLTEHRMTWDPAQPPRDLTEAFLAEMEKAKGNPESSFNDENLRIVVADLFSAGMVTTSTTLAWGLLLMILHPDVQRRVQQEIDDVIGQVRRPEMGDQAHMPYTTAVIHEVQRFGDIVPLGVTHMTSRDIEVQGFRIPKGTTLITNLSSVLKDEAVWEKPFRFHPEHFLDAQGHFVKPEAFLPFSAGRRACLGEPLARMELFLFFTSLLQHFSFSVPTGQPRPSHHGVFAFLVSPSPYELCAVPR
Chain of hERG (KCNH2) (Q12809 whole entry): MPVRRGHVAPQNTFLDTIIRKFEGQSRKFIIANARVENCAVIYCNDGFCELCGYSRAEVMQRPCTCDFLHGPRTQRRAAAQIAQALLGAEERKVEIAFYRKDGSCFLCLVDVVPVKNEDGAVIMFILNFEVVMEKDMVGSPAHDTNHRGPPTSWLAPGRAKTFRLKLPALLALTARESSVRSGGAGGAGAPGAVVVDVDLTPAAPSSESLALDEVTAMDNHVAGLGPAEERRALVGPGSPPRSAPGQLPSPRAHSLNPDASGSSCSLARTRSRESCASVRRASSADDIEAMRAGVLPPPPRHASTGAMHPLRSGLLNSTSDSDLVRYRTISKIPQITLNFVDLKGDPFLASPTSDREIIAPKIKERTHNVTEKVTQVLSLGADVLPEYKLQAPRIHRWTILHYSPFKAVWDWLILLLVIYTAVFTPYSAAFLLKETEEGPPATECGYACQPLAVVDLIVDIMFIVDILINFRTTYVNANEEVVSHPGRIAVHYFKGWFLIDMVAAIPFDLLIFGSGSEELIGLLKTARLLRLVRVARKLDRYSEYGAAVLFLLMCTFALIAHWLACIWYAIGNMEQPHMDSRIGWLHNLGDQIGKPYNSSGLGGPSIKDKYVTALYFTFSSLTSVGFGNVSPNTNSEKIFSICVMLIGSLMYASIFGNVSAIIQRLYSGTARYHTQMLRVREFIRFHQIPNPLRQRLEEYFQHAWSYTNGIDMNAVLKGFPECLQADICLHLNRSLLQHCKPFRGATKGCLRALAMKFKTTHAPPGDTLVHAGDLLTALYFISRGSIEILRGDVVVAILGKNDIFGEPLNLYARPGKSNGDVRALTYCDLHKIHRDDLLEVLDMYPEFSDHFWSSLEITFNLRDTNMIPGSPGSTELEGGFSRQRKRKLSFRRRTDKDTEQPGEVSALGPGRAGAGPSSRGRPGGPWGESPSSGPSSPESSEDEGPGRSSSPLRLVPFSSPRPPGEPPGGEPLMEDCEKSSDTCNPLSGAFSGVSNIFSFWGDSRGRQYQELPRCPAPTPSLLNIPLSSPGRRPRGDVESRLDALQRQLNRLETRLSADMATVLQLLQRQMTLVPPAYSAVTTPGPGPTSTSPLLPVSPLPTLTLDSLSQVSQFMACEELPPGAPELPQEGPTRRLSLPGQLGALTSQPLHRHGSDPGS
Chain of CYP2C9 (P11712 whole entry): as the sequence (P11712 whole entry) above
Chain of Sigma non-opioid intracellular receptor 1 (Homo sapiens) (Q99720 whole entry): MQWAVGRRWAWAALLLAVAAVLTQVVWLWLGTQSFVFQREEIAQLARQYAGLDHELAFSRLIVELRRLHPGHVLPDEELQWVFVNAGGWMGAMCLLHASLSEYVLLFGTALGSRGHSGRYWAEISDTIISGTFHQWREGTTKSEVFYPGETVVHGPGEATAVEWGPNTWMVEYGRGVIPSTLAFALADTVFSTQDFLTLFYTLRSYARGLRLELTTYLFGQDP
Chain of CYP3A4 (P08684 whole entry): as the sequence (P08684 whole entry) above
Chain of CYP2D6 (P10635 whole entry): as the sequence (P10635 whole entry) above

inhibition [8] [%]	inhibition [10] [%]	inhibition [11] [%]	permeability [12]	inhibition [13] [%]	IC50 [14] [µM]	CLH [15] [µL/min]	IC50 [19] [µM]	IC50 [20] [µM]	IC50 [21] [µM]	IC50 [28] [µM]	Imax [34] [%]	Structure (SMILES)	IC50 [1] [µM]	Emax at 3 µmol/kg [2] [%]	Activity [3] [%]	Time [5] [h]	inhibition at 10 µM [9] [%]	other results
–	–	–	–	–	–	–	–	–	–	–	–	CNC(=O)[C@@]12C[C@@H]1[C@@H](n1cnc3c(NC)nc(C#Cc4ccc(F)c(F)c4)nc31)[C@H](O)[C@@H]2O	27	99	28.7	1	–	Ratio IC50 [4]: > 10000; Ratio Ki [6]: > 30; Ki [7]: 0.086 µM
30	18	59	permeable	17	–	–	–	–	–	–	–	CNC(=O)[C@@]12C[C@@H]1[C@@H](n1cnc3c(NC)nc(C#Cc4ccco4)nc31)[C@H](O)[C@@H]2O	–	100	27.6	1	21	–
18	19	–	–	10	> 7	3.38	> 7	> 7	> 7	7.4	–	CNC(=O)[C@@]12C[C@@H]1[C@@H](n1cnc3c(NC)nc(C#Cc4ccc(Br)s4)nc31)[C@H](O)[C@@H]2O	–	100	48.7	1	–	solubility [16]: 15.6 µg/mL (≈ 31 µM); inhibition at 10 min, 10 µM [17]: 3.1%; t1/2 [18]: > 8 h; t1/2 [22]: > 8 h; t1/2 [23]: 1.6 h; Fu [24]: 2.75%; inhibition at 10 min, 10 µM [25]: 34%; inhibition at 10 min, 10 µM [26]: 24.2%; inhibition at 10 min, 10 µM [27]: 15%; t1/2 [29]: 1.52 h; t1/2 [30]: 3.42 h; Fu [31]: 2.67%; inhibition at 10 min, 10 µM [32]: 57.5%; Fu [33]: 4.04%
37	25	–	impermeable	12	> 10	2.99	> 10	> 10	> 10	> 10	30	CNC(=O)[C@@]12C[C@@H]1[C@@H](n1cnc3c(NC)nc(C#Cc4cnccn4)nc31)[C@H](O)[C@@H]2O	–	100	–	1	–	–
35	12	72	–	16	–	–	–	–	–	–	–	CNC(=O)[C@@]12C[C@@H]1[C@@H](n1cnc3c(NC)nc(C#Cc4cnn(C)c4)nc31)[C@H](O)[C@@H]2O	–	87.3	–	1	28	–
6	24	38	permeable	7	> 10	3.69	> 10	> 10	> 10	> 10	35	CNC(=O)[C@@]12C[C@@H]1[C@@H](n1cnc3c(NC)nc(C#Cc4ccc(Cl)s4)nc31)[C@H](O)[C@@H]2O	12.9	93.3	82.8	0.5	–	Activity [35]: Active; Activity [36]: Active; Activity [37]: Active
